From ChEMBL document CHEMBL3826877, “Fatty Acid Amide Hydrolase (FAAH), Acetylcholinesterase (AChE), and Butyrylcholinesterase (BuChE): Networked Targets for the Development of Carbamates as Potential Anti-Alzheimer's Disease Agents” (J Med Chem, 2016)

Columns and labels:
Cholinesterase [1] = biological target: T1, Cholinesterase (Homo sapiens, UniProt P06276); assay: Inhibition of human serum BuChE using butyrylthiocholine iodide as substrate preincubated for 20 mins followed by substrate addition by Ellman's method
T1 sequence (P06276 whole entry): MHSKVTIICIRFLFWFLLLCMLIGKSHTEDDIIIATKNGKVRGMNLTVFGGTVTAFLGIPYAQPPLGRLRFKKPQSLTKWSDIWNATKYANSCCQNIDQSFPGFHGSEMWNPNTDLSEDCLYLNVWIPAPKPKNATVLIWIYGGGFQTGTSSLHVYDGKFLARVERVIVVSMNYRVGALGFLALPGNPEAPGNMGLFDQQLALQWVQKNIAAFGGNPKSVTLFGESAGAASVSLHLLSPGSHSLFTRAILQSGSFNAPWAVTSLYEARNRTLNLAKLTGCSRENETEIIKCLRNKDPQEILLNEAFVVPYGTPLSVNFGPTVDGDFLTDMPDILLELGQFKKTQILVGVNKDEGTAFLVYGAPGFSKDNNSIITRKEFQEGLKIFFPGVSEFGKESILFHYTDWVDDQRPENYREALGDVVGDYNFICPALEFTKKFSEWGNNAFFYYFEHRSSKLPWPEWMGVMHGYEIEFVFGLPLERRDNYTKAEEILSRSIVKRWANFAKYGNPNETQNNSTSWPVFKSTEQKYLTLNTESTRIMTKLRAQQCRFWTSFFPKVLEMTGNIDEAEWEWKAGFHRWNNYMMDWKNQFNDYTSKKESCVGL
Method in brief: (§1)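 Ellman assay at 37 °C in 0.1 M phosphate pH 8.0 with 340 µM DTNB, 0.02 U/mL enzyme and 550 µM thiocholine substrate. Enzyme and inhibitor preincubated before substrate: AChE 120 min (one compound 60 min), BuChE 15 or 20 min depending on N-substituent. Non-enzymatic blanks run. […] IC50 by linear regression of % inhibition vs log concentration. Mean of 2-3 independent runs in duplicate.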

Acetylcholinesterase [2] = biological target: T2, Acetylcholinesterase (Homo sapiens, UniProt P22303); assay: Inhibition of recombinant human AChE expressed in HEK293 cells using acetylthiocholine iodide as substrate preincubated for 120 mins followed by substrate addition by Ellman's method; method in brief: as §1
T2 sequence (P22303 whole entry): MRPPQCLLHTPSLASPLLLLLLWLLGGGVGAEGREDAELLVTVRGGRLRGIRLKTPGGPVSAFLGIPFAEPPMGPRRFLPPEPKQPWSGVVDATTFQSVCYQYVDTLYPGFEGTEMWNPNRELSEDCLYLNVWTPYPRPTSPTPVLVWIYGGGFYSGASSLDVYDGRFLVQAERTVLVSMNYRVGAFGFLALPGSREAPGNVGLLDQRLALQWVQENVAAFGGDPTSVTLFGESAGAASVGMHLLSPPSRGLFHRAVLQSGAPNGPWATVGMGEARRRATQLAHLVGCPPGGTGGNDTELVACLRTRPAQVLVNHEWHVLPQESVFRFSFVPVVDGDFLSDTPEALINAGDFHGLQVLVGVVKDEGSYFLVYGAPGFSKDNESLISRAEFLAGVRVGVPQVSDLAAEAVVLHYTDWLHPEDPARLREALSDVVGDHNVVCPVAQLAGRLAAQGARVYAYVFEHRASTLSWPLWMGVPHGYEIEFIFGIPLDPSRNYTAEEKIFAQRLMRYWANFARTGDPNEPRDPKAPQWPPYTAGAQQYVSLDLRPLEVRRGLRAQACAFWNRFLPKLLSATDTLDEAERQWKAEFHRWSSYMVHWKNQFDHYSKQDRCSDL

[3] = biological target: T3, Fatty-acid amide hydrolase 1 (Rattus norvegicus, UniProt P97612); assay: Inhibition of FAAH in rat brain membrane using N-arachidonoyl-[14C]-ethanolamine as substrate preincubated for 20 mins followed by substrate addition measured after 30 mins by scintillation counting method; type: cell membranes
T3 sequence (P97612 whole entry): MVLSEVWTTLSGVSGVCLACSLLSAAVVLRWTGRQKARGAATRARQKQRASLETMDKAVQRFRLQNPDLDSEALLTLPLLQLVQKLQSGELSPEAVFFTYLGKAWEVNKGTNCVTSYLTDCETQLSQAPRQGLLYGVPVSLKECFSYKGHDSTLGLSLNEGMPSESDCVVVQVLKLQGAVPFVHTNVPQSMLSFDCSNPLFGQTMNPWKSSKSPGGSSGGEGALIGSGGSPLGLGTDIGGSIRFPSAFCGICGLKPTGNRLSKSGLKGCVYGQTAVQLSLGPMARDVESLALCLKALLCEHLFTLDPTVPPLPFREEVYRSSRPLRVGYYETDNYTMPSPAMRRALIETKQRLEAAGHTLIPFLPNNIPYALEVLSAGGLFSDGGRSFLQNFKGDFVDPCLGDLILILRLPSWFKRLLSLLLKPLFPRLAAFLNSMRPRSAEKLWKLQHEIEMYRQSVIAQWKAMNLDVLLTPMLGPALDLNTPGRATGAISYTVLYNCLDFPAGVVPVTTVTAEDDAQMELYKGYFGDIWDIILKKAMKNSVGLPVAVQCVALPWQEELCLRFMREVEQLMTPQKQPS
Method in brief: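 Compound preincubated 20 min at 37 °C with rat brain 10,000 x g membranes (70 µg/sample), then [14C]-AEA (diluted with AEA) added in 50 mM Tris-HCl pH 9.00-10.00, 37 °C, 30 min. [14C]-ethanolamine counted by scintillation after CHCl3/MeOH 1:1 extraction.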

Cholinesterase [4] = biological target: T1, Cholinesterase; assay: Inhibition of human serum BuChE assessed as enzyme carbamoylation using butyrylthiocholine iodide as substrate preincubated with enzyme followed by substrate addition by Ellman's method; conditions: TDE = time-dependent effect
[5] = biological target: T3, Fatty-acid amide hydrolase 1; assay: Inhibition of FAAH in rat brain membrane using N-arachidonoyl-[14C]-ethanolamine as substrate incubated for 30 mins by scintillation counting method; type: cell membranes
Method in brief: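 Rat brain 10,000 x g membrane fraction (70 µg/sample) co-incubated with compound and [14C]-AEA diluted with unlabelled AEA in 50 mM Tris-HCl, pH 9.00-10.00, 37 °C, 30 min. Released [14C]-ethanolamine measured by scintillation of the aqueous phase after CHCl3/MeOH 1:1 extraction.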

Acetylcholinesterase [6] = biological target: T2, Acetylcholinesterase; assay: Inhibition of recombinant human AChE expressed in HEK293 cells assessed as enzyme carbamoylation using acetylthiocholine iodide as substrate preincubated with enzyme followed by substrate addition by Ellman's method; conditions: TDE = time-dependent effect
Cholinesterase [7] = biological target: T1, Cholinesterase; assay: Inhibition of human serum BuChE using butyrylthiocholine iodide as substrate preincubated for 15 mins followed by substrate addition by Ellman's method; method in brief: as §1
Cholinesterase [8] = biological target: T1, Cholinesterase; assay: Inhibition of human serum BuChE assessed as pseudo-first order rate constant for enzyme carbamoylation using butyrylthiocholine iodide as substrate preincubated for 2 to 30 mins followed by substrate addition by Ellman's method
Method in brief: (§2)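 Stopped-time assay at pH 8.0, 37 °C, five inhibitor concentrations. AChE: 16.7-167.5 nM, residual activity read at 15, 30, 60, 90 and 120 min. BuChE: 0.46-4.58 nM, read at […], 2, 5, 10, 15 and 30 min. Activities corrected against an uninhibited control at each time. R = R0·exp(−kobs·t)+R∞ fitted to give kobs. k3 obtained from a double-reciprocal plot of kobs vs [I].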

Acetylcholinesterase [9] = biological target: T2, Acetylcholinesterase; assay: Inhibition of recombinant human AChE expressed in HEK293 cells assessed as pseudo-first order rate constant for enzyme carbamoylation using acetylthiocholine iodide as substrate preincubated for 15 to 120 mins followed by substrate addition by Ellman's method; method in brief: as §2
Acetylcholinesterase [10] = biological target: T2, Acetylcholinesterase; assay: Inhibition of recombinant human AChE expressed in HEK293 cells using acetylthiocholine iodide as substrate preincubated for 60 mins followed by substrate addition by Ellman's method; method in brief: as §1
Homo sapiens [11] = assay: Binding affinity to AChE in human assessed as enzyme reactivation half life at 1.5 mg/kg, iv dosed over 60 mins infusion; type: functional, organism-based
SH-SY5Y [12] = assay: Cytotoxicity against human SH-SY5Y assessed as reduction in cell viability at 1 to 25 uM after 24 hrs by MTT assay; type: cell-based
Method in brief: (§3)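 SH-SY5Y neuroblastoma cells grown in DMEM with 2 mM L-glutamine, penicillin/streptomycin and 10% FBS. Cells seeded and cultured overnight at 37°C, 5% CO2. Compounds in DMSO (final under 0.1%) added for 24 h. MTT 0.5 mg/mL added for 3 h, formazan taken up in isopropanol, absorbance read at 620 nm. Viability given relative to vehicle. Three independent experiments in quadruplicate.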

SH-SY5Y [13] = assay: Cytotoxicity against human SH-SY5Y assessed as reduction in cell viability at 50 uM after 24 hrs by MTT assay; type: cell-based; method in brief: as §3
Homo sapiens [14] = assay: Binding affinity to AChE in human assessed as enzyme reactivation half life at 8 to 40 mg/kg, po; type: functional, organism-based
[15] = biological target: T3, Fatty-acid amide hydrolase 1; assay: Inhibition of FAAH in rat brain membrane at pH 9 using N-arachidonoyl-[14C]-ethanolamine as substrate preincubated for 10 mins followed by substrate addition measured after 30 mins by scintillation counting method; type: cell membranes
Method in brief: (§4)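 Rat brain 10,000 x g membrane fraction (70 µg/sample) in 50 mM Tris-HCl at pH 9.0 or 7.4, preincubated 10 min with compound. [14C]-AEA diluted with AEA then added, reaction run at 37 °C. [14C]-ethanolamine in the aqueous phase after CHCl3/MeOH 1:1 extraction counted by scintillation.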

[16] = biological target: T3, Fatty-acid amide hydrolase 1; assay: Inhibition of FAAH in rat brain membrane at pH 7.4 using N-arachidonoyl-[14C]-ethanolamine as substrate preincubated for 10 mins followed by substrate addition measured after 30 mins by scintillation counting method; type: cell membranes; method in brief: as §4
SH-SY5Y [17] = assay: Cytotoxicity against human SH-SY5Y assessed as reduction in cell viability at 1 to 50 uM after 24 hrs by MTT assay; type: cell-based; method in brief: as §3

Row | Structure (SMILES) | IC50 (Cholinesterase [1]) [nM] | IC50 (Acetylcholinesterase [2]) [nM] | IC50 [3] [nM] | inhibition (Cholinesterase [4]) | IC50 [5] [nM] | inhibition (Acetylcholinesterase [6]) | IC50 (Cholinesterase [7]) [nM] | further results
1 | CCCCCCCNC(=O)Oc1cccc(CN(C)CCCOc2ccc3c4c(c(=O)oc3c2)CCCC4)c1 | 0.27 | 21.6 | 306 | tde | 2490 | tde |  | 
2 | CN(CCCOc1ccc2c(c1)oc(=O)c1ccccc12)Cc1cccc(OC(=O)NCCCCCc2ccccc2)c1 |  | 390 | 312 | tde | 1830 | tde | 1.19 | 
3 | CCCCCCc1ccc(NC(=O)Oc2cccc(CN(C)CCCOc3ccc4ccc(=O)oc4c3)c2)cc1 |  |  | > 50000 | tde | > 50000 | tde | 32.1 | K (Cholinesterase [8]): 0.461 min⁻¹; K (Acetylcholinesterase [9]): 0.203 min⁻¹; IC50 (Acetylcholinesterase [10]): 3800 nM
4 | CNC(=O)Oc1ccc2c(c1)[C@]1(C)CCN(C)[C@@H]1N2C |  |  |  |  |  |  |  | T1/2 (Homo sapiens [11]): 0.5 h
5 | CCCCCCCNC(=O)Oc1cccc(Cn2cc(COc3ccc4ccc(=O)oc4c3)nn2)c1 | 78.2 | 1040 | 32.6 |  | 109 |  |  | 
6 | CN(CCCOc1ccc2ccc(=O)oc2c1)Cc1cccc(OC(=O)NCCCCCCc2ccccc2)c1 |  | 109 | 530 | tde | 1790 | tde | 2.85 | 
7 | CCCCCCCNC(=O)Oc1cccc(CN(C)CCCOc2ccc3ccc(=O)oc3c2)c1 | 1.36 | 37.4 | 28.5 |  | 161 |  |  | Activity (SH-SY5Y [12]): Non-toxic; Activity (SH-SY5Y [13]): Toxic
8 | CN(CCCOc1ccc2cc(-c3ccccc3)c(=O)oc2c1)Cc1cccc(OC(=O)NCCCCCc2ccccc2)c1 |  | 125 | 250 | tde | 1850 | tde | 2.06 | 
9 | CN(CCCOc1ccc2cc(-c3ccc(Cl)cc3)c(=O)oc2c1)Cc1cccc(OC(=O)NCCCCCc2ccccc2)c1 |  | 900 | 265 | tde | 1470 | tde | 3.51 | 
10 | CCCCCCCNC(=O)Oc1ccc2c(c1)[C@]1(C)CCN(C)[C@@H]1N2C |  |  |  |  |  |  |  | T1/2 (Homo sapiens [14]): 10 h
11 | Cc1cc(=O)oc2cc(OCCCN(C)Cc3cccc(OC(=O)NCCCCCc4ccccc4)c3)ccc12 |  | 80.5 | 135 | tde | 459 | tde | 2.75 | 
12 | O=C(NCCCCCc1ccccc1)Oc1ccc(-n2cc(COc3ccc4ccc(=O)oc4c3)nn2)cc1 |  | 47900 | 43.3 |  | 236 |  | 1230 | 
13 | COc1ccc(-c2cc3cc(OCCCN(C)Cc4cccc(OC(=O)NCCCCCc5ccccc5)c4)ccc3oc2=O)cc1 |  | 179 | 211 | tde | 2830 | tde | 1.15 | 
14 | CN(CCCOc1ccc2ccc(=O)oc2c1)Cc1cccc(OC(=O)NCCCCCc2ccccc2)c1 |  |  |  | tde |  | tde |  | IC50 [15]: 183 nM; IC50 [16]: 4100 nM; Activity (SH-SY5Y [17]): Non-toxic
15 | CCCCCCCNC(=O)Oc1cccc(CN(C)CCCOc2ccc3c(=O)c4cccnc4oc3c2)c1 | 0.69 | 13 | 202 | tde | 3130 | tde |  | 
16 | CN(CCCCCOc1ccc2ccc(=O)oc2c1)Cc1cccc(OC(=O)NCCCCCc2ccccc2)c1 |  | 88.1 | 120 | tde | 798 | tde | 1.23 | 
17 | NC(=O)c1cccc(-c2cccc(OC(=O)NC3CCCCC3)c2)c1 [URB-597] |  |  |  |  |  |  |  | Activity (SH-SY5Y [17]): Non-toxic
18 | CN(CCCOc1ccc2c3c(c(=O)oc2c1)CCCC3)Cc1cccc(OC(=O)NCCCCCc2ccccc2)c1 |  | 89.9 | 1390 | tde | 3480 | tde | 1.44 | 
19 | CCCCCCCNC(=O)Oc1ccc(Cn2cc(COc3ccc4ccc(=O)oc4c3)nn2)cc1 | 15.9 | 214 | 55 |  | 354 |  |  | 
20 | CCCCCCCNC(=O)Oc1cccc(CN(C)CCCCCOc2ccc3c(c2)Oc2ncccc2C3)c1 | 0.53 | 6.92 | 178 | tde | 2180 | tde |  | 
21 | O=C(NCCCCCc1ccccc1)Oc1ccc(Cn2cc(COc3ccc4ccc(=O)oc4c3)nn2)cc1 |  | 255 | 28.5 |  | 113 |  | 1.17 | 
22 | CCCCCCCNC(=O)Oc1cccc(-n2cc(COc3ccc4ccc(=O)oc4c3)nn2)c1 | 71.2 | 702 | 15.7 |  | 61.9 |  |  | Activity (SH-SY5Y [17]): Non-toxic
23 | CCCCCCCNC(=O)Oc1ccc(-n2cc(COc3ccc4ccc(=O)oc4c3)nn2)cc1 | 122000 | 158000 | 21.3 |  | 167 |  |  | 
24 | COc1ccc(-c2cc3ccc(OCCCN(C)Cc4cccc(OC(=O)NCCCCCc5ccccc5)c4)cc3oc2=O)cc1 |  | 312 | 322 | tde | 2330 | tde | 1.3 | 
25 | O=C(NCCCCCc1ccccc1)Oc1cccc(-n2cc(COc3ccc4ccc(=O)oc4c3)nn2)c1 |  | 1170 | 44.7 |  | 209 |  | 15.2 | 
26 | CCCCCCCNC(=O)Oc1cccc(CN(C)CCCCCOc2ccc3ccc(=O)oc3c2)c1 | 0.79 | 11.3 | 242 | tde | 1290 | tde |  | 
27 | O=C(NCCCCCc1ccccc1)Oc1cccc(Cn2cc(COc3ccc4ccc(=O)oc4c3)nn2)c1 |  | 922 | 27.9 |  | 157 |  | 42.7 | 
